# Screening results from PubChem.
# The sample as a whole holds a higher share of hits than the screen did.
# CHOP inh: blocks CHOP induction under ER stress; CHO-K1 CHOP-promoter luciferase, tunicamycin-induced, 15-18 h; inhibition, % at 10 µM; actives 3.8% (n = 220,000); AID 2732;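 active means compounds that reduced the stress-induced luciferase reporter signal by more than about 70% of percent inhibition, limit read from the data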
# CHOP UPR activ: apoptotic UPR (CHOP) activation | CHO-CHOP luciferase reporter, luminescence; percent of tunicamycin response over DMSO baseline | activation, % at 10 µM | actives 0.34% (n = 330,000);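 active means at 10 µM dose, activation of 40% or more, normalized to positive control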
#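 measured by = luciferase luminescence | assay system = CHO-CHOP cells, stable luciferase reporter of PERK-eIF2a-CHOP signalling | amount = 500 reporter cells seeded per well | timing = 6 h compound exposure at 37 °C after overnight seeding | controls = positive tunicamycin 10 µg/mL, negative DMSO alone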
# iPSC survival up: hiPSC single-cell survival enhancement. ATPlite luminescence; 100% = ROCK inhibitor wells, 0% = DMSO. survival enhancement, % at 20 µM. actives 0.044% (n = 360,000); in the data active means survival enhancement above about 18%;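 further: cells exposed to compounds for 16 hours before the ATP read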
# H9c2 protect: protects H9c2 cardiomyocytes from peroxide injury. actives 0.63% (n = 360,000). protection from H2O2 cell death, % at 20 µM. H2O2 injury protection, ATPLite, 2 h. AID 588492;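 active means compounds giving at least 50% protection of heart cells from peroxide-induced death in the single-dose screen, raw or plate-pattern-corrected value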
# UPR XBP1 act: activators of adaptive arm of unfolded protein response (XBP1); AID 463104; activation, % at 20 µM; CHO-XBP1 luciferase reporter, IRE1-XBP1 UPR activation, luminescence; percent of tunicamycin response, DMSO as zero; actives 0.33% (n = 330,000);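 active means versus positive control, 20 µM dose yields 30% or more activation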
#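 assay system = CHO-XBP1 luciferase reporter cells | amount = 1000 cells/well | buffer or medium = F12 plus 10% FBS | compound dosing = single point, 20 µM final compound, 1% DMSO | incubation = 16-18 h cell attachment at 37 °C, then 6 h compound exposure | detection = Steady-Glo luminescence read | controls = tunicamycin 10 µg/mL and vehicle-only wells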
# A number is an active result; 0 = inactive; - = no result shown.
SMILES,CHOP inh,CHOP UPR activ,iPSC survival up,H9c2 protect,UPR XBP1 act
CN(C)CCCN1CC(C(=O)O)CC1=O (stereo not given),76,0,0,0,0
CCN1CCN(CC(=O)Nc2c(OC)cccc2OC)CC1,-,0,0,0,0
Cc1ccc2nc(-c3cccc(N)c3)[nH]c2c1,-,0,0,0,0
Cc1ccc(-c2nnc(SCC(=O)Nc3nc4c(s3)CCCC4)n2C)cc1,0,0,0,0,0
Cc1ccccc1-c1noc(-c2ccccc2F)n1,78,0,0,0,0
CCOc1ccc(CCN2C(=S)N([C@@H](CC(C)C)CN3CCCC3CN3C(=S)NC[C@@H]3CC(C)C)C[C@@H]2CC(C)C)cc1 (stereo not given in full),-,-,0,0,-
Cc1ccccc1OCCCCn1cnc2ccccc21,72,0,0,0,0
Cc1cc(C)c2c(NC(=O)CCl)nn(C)c2n1,0,0,0,0,0
Cc1ccc(S(=O)(=O)N/N=C2/CCCCC2C2CCCCC2)cc1[N+](=O)[O-] (stereo not given),79,0,0,0,0
CCOC(=O)[C@]12CCCC=C1N(Cc1ccc(Cl)cc1Cl)C(=O)[C@H](CC(=O)NCc1ccc(OC)c(OC)c1)C2,-,-,0,-,-
CCc1nc(N2CCCC(C)C2)c2oc3ccccc3c2n1 (stereo not given),71.8,0,0,0,0
O=C(NCc1ccc(Cl)c(Cl)c1)c1cc(C2CCCCN2C(=O)c2cccs2)on1 (stereo not given),-,-,0,0,-
CC(=O)CCc1ccc(Oc2nc(-c3cccnc3)nc3ccccc23)cc1,0,0,0,54.9,0
CC(=O)c1sc(NC(=O)c2ccc(F)cc2)nc1-c1ccccc1,75,0,0,0,0
Oc1ccc(C[C@@H]2CNC(=S)N2CCc2cc(C(F)(F)F)cc(C(F)(F)F)c2)cc1,80,0,0,0,0
CCC(C)(C)C1CCC(=NNS(=O)(=O)c2ccc(C)c([N+](=O)[O-])c2)CC1 (stereo not given),70,0,0,0,0
COc1ccc(-c2c(C#N)c(N)nc(Sc3ccc(Cl)cc3)c2C#N)cc1,74,0,0,0,0
CSc1nc(=O)[nH]nc1Sc1ccccc1,-,-,0,0,-
Nc1c(Cl)cnn(-c2ccccc2)c1=O,-,0,0,0,0
COc1ccc(/C=C/C(=O)OCC(=O)NCCc2ccccc2)c(OC)c1,-,0,0,0,0
O=C(C1CCCCC1)N1C[C@@H](O)[C@H](n2cc(C3CC3)nn2)C[C@@H]1c1ccccc1,-,-,0,0,-
O=C(Cn1[nH]c(=O)c2ccccc2c1=O)OCC(=O)N1CCc2ccccc2C1,0,0,0,90,0
c1cncc(-c2nc(NCC3COc4ccccc4O3)c3ccccc3n2)c1 (stereo not given),0,0,0,51.7,0
CCOC(=O)CCCCCC(=O)Nc1ccc2c(c1)C(=O)N([C@H](C)CO)C[C@H](C)[C@@H](CN(C)C(=O)Nc1ccccc1)OCCCC[C@@H](C)O2,-,-,0,0,-
O=C(Cn1cnc2c(OCc3ccccc3)ncnc21)NCCc1c[nH]c2ccccc12,-,0,0,0,0
SMILES,CHOP inh,CHOP UPR activ,iPSC survival up,H9c2 protect,UPR XBP1 act
CCCc1cc(=O)[nH]c(Nc2cc(OC)ccc2OC)n1,74,0,0,0,0
CC(=O)Nc1ccc(NS(=O)(=O)c2cc(-c3n[nH]c(=O)c4ccccc34)ccc2C)cc1,0,0,0,56,0
CC(C)(C)c1ccc(CC(=O)N2CCC2(C)C(=O)NS(=O)(=O)c2ccc(Cl)cc2)cc1 (stereo not given),-,-,0,0,-
CCc1ccc(CN(C)CC(=O)Nc2ccc(S(=O)(=O)N3CCOCC3)cc2)cc1,-,0,0,0,0
COc1cc2c(cc1OC)C(COc1ccc(F)cc1)N(C(=O)c1ccco1)CC2 (stereo not given),0,0,0,0,0
CCOC(=O)c1cccc(NC(=O)/C=C/c2cccc([N+](=O)[O-])c2)c1,84,0,0,0,0
CCOC(=O)C1(C)CCN1C(=O)c1ccccc1Br (stereo not given),-,-,0,0,-
COC(=O)c1c(C)[nH]c(O)c1C=Nc1ccc(Oc2ccccc2)cc1,0,0,0,84,0
COc1ccc(S(=O)(=O)N2CCCCCC2)cc1NC(=O)Cc1n[nH]c(=O)c2ccccc12,-,0,0,0,0
O=C(Nc1ccc(Cl)cc1)OC(CN1CCCCC1)C(F)(F)F (stereo not given),74,0,0,0,0
CCCCNS(=O)(=O)c1ccc2nc(-c3cccnc3)cc(C(=O)NC(C)CC)c2c1 (stereo not given),101,0,0,0,0
CCOc1ccc(Cl)cc1-c1cc(C(=O)NC2CCCCC2)[nH]n1,-,-,0,0,-
O=[N+]([O-])c1cc(CS(=O)(=O)Oc2ccc(Cl)cc2)c(O)c([N+](=O)[O-])c1,-,0,0,0,0
Cc1c(Cl)c([N+](=O)[O-])nn1Cc1ccc(C(=O)N/N=C\c2ccccn2)o1,73,-,0,0,-
